From ChEMBL document CHEMBL3297722, “Design, synthesis and docking studies of some novel (R)-2-(4'-chlorophenyl)-3-(4'-nitrophenyl)-1,2,3,5-tetrahydrobenzo[4,5] imidazo [1,2-c]pyrimidin-4-ol derivatives as antitubercular agents” (Eur J Med Chem, 2014)
Values after ≈ are worked out from the molar mass of the structure shown.

Columns and labels:
[1] = Cytotoxicity against African green monkey Vero cells assessed as survival at 50 ug/ml after 48 hrs by Cell-Titre Blue assay; type: cell-based; conditions: chlorocebus sabaeus, read-out: Survival
Outline: (§1)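 Vero cells in DMEM with 10% FBS, seeded at 20,000 cells/well and left to adhere overnight at 37 °C, 5% CO2. Medium then replaced with fresh medium containing compound, 48 h. Cell-Titer Blue added for a further 2 h; OD read at 560 nm. % survival = OD test/OD of DMSO-medium control ×100.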

[2] = tested on: Mycobacterium tuberculosis; test: Antitubercular activity against Mycobacterium tuberculosis H37Rv ATCC 27294 in GAST/Fe medium after 2 weeks by broth microdilution method; type: functional; conditions: H37Rv ATCC 27294, 336 h
Outline: (§2)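 Two-fold serial dilutions from DMSO stocks added to medium; equal volume of H37Rv diluted to 10,000 cells/mL in the same medium. DMSO-only wells; isoniazid positive control. 37 °C; growth read by inverted enlarging mirror. Quadruplicate. MIC = lowest concentration completely inhibiting growth.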

[3] = Cytotoxicity against African green monkey Vero cells assessed as survival at 25 ug/ml after 48 hrs by Cell-Titre Blue assay; type: cell-based; conditions: chlorocebus sabaeus, read-out: Survival; outline: as §1
[4] = tested on: Mycobacterium tuberculosis; test: Antitubercular activity against Mycobacterium tuberculosis H37Rv ATCC 27294 in 7H9/ADC/Tween medium after 2 weeks by broth microdilution method; type: functional; conditions: H37Rv ATCC 27294, 336 h; outline: as §2
[5] = tested on: Mycobacterium tuberculosis; test: Antitubercular activity against Mycobacterium tuberculosis H37Rv ATCC 27294 in GAST/Fe medium after 1 week by broth microdilution method; type: functional; conditions: H37Rv ATCC 27294, 168 h; outline: as §2
[6] = tested on: Mycobacterium tuberculosis; test: Antitubercular activity against Mycobacterium tuberculosis H37Rv ATCC 27294 in 7H9/ADC/Tween medium after 1 week by broth microdilution method; type: functional; conditions: H37Rv ATCC 27294, 168 h; outline: as §2

OC1=C2Nc3ccccc3N2CN(c2c(Cl)cccc2Cl)[C@@H]1c1cccc(O)c1
viability at 48 h, 50 ug/ml [1]: 61% | MIC [2]: 9.4 µg/mL (≈ 22.1 µM) | viability at 48 h, 25 ug/ml [3]: 63% | MIC [4]: 50 µg/mL (≈ 117 µM) | MIC [5]: 6.25 µg/mL (≈ 14.7 µM) | MIC [6]: 37 µg/mL (≈ 86.8 µM)

COc1ccccc1N1CN2C(=C(O)[C@H]1c1ccccc1O)Nc1ccccc12
viability at 48 h, 50 ug/ml [1]: 69% | MIC [2]: 25 µg/mL (≈ 64.5 µM) | viability at 48 h, 25 ug/ml [3]: 63% | MIC [4]: 75 µg/mL (≈ 194 µM) | MIC [5]: 19 µg/mL (≈ 49 µM) | MIC [6]: 50 µg/mL (≈ 129 µM)

Cc1cccc(C)c1N1CN2C(=C(O)[C@H]1c1ccc(O)cc1)Nc1ccccc12
viability at 48 h, 50 ug/ml [1]: 63% | MIC [2]: 9.4 µg/mL (≈ 24.4 µM) | viability at 48 h, 25 ug/ml [3]: 66% | MIC [4]: 19 µg/mL (≈ 49.3 µM) | MIC [5]: 6.25 µg/mL (≈ 16.2 µM) | MIC [6]: 12.5 µg/mL (≈ 32.4 µM)

COc1ccc([C@@H]2C(O)=C3Nc4ccccc4N3CN2c2ccc(OC)cc2)cc1
MIC [2]: 75 µg/mL (≈ 187 µM) | MIC [4]: ≥ 100 µg/mL | MIC [5]: 50 µg/mL (≈ 125 µM) | MIC [6]: 100 µg/mL (≈ 249 µM)

OC1=C2Nc3ccccc3N2CN(c2ccc(Br)cc2)[C@@H]1c1ccc(O)cc1
MIC [2]: 75 µg/mL (≈ 172 µM) | MIC [4]: > 100 µg/mL | MIC [5]: 75 µg/mL (≈ 172 µM) | MIC [6]: ≥ 100 µg/mL

OC1=C2Nc3ccccc3N2CN(c2cc(Cl)cc(Cl)c2)[C@@H]1c1ccc(Cl)cc1
viability at 48 h, 50 ug/ml [1]: 69% | MIC [2]: 50 µg/mL (≈ 112 µM) | viability at 48 h, 25 ug/ml [3]: 63% | MIC [4]: ≥ 100 µg/mL | MIC [5]: 37 µg/mL (≈ 83.2 µM) | MIC [6]: 100 µg/mL (≈ 225 µM)

COc1ccccc1[C@@H]1C(O)=C2Nc3ccccc3N2CN1c1cc(Cl)cc(Cl)c1
MIC [2]: 100 µg/mL (≈ 227 µM) | MIC [4]: 100 µg/mL (≈ 227 µM) | MIC [5]: 50 µg/mL (≈ 114 µM) | MIC [6]: 100 µg/mL (≈ 227 µM)

Cc1ccc([C@@H]2C(O)=C3Nc4ccccc4N3CN2c2c(C)cccc2C)c(N)c1C
viability at 48 h, 50 ug/ml [1]: 73% | MIC [2]: 75 µg/mL (≈ 182 µM) | viability at 48 h, 25 ug/ml [3]: 64% | MIC [4]: > 100 µg/mL | MIC [5]: 37 µg/mL (≈ 89.7 µM) | MIC [6]: 100 µg/mL (≈ 242 µM)

O=[N+]([O-])c1ccc(N2CN3C(=C(O)[C@H]2c2ccccc2[N+](=O)[O-])Nc2ccccc23)cc1
viability at 48 h, 50 ug/ml [1]: 61% | MIC [2]: 37 µg/mL (≈ 85.8 µM) | viability at 48 h, 25 ug/ml [3]: 53% | MIC [4]: 50 µg/mL (≈ 116 µM) | MIC [5]: 37 µg/mL (≈ 85.8 µM) | MIC [6]: 37 µg/mL (≈ 85.8 µM)

O=[N+]([O-])c1ccc(N2CN3C(=C(O)[C@H]2c2cccc([N+](=O)[O-])c2)Nc2ccccc23)cc1
viability at 48 h, 50 ug/ml [1]: 69% | MIC [2]: 4.7 µg/mL (≈ 10.9 µM) | viability at 48 h, 25 ug/ml [3]: 66% | MIC [4]: 37 µg/mL (≈ 85.8 µM) | MIC [5]: 3.13 µg/mL (≈ 7.26 µM) | MIC [6]: 25 µg/mL (≈ 57.9 µM)

COc1ccccc1[C@@H]1C(O)=C2Nc3ccccc3N2CN1c1c(C)cccc1C
MIC [2]: 100 µg/mL (≈ 250 µM) | MIC [4]: > 100 µg/mL | MIC [5]: 100 µg/mL (≈ 250 µM) | MIC [6]: 50 µg/mL (≈ 125 µM)

COc1ccc(O)c([C@@H]2C(O)=C3Nc4ccccc4N3CN2c2ccc(C(=O)O)cc2)c1
MIC [2]: > 100 µg/mL | MIC [4]: > 100 µg/mL | MIC [5]: > 100 µg/mL | MIC [6]: > 100 µg/mL

COc1ccc([C@@H]2C(O)=C3Nc4ccccc4N3CN2c2cc(Cl)cc(Cl)c2)cc1OC
MIC [2]: > 100 µg/mL | MIC [4]: > 100 µg/mL | MIC [5]: 100 µg/mL (≈ 213 µM) | MIC [6]: > 100 µg/mL

COc1ccc(N2CN3C(=C(O)[C@H]2c2cccc(-c4ccccn4)c2)Nc2ccccc23)cc1
viability at 48 h, 50 ug/ml [1]: 56% | MIC [2]: 19 µg/mL (≈ 42.4 µM) | viability at 48 h, 25 ug/ml [3]: 66% | MIC [4]: > 100 µg/mL | MIC [5]: 12.5 µg/mL (≈ 27.9 µM) | MIC [6]: ≥ 100 µg/mL

COc1ccc(N2CN3C(=C(O)[C@H]2c2cccc(Br)c2)Nc2ccccc23)cc1
MIC [2]: > 100 µg/mL | MIC [4]: > 100 µg/mL | MIC [5]: > 100 µg/mL | MIC [6]: > 100 µg/mL

OC1=C2Nc3ccccc3N2CN(c2cc(Cl)cc(Cl)c2)[C@@H]1c1ccccc1Cl
MIC [2]: > 100 µg/mL | MIC [4]: > 100 µg/mL | MIC [5]: > 100 µg/mL | MIC [6]: ≥ 100 µg/mL

O=[N+]([O-])c1ccc([C@@H]2C(O)=C3Nc4ccccc4N3CN2c2ccc(Cl)cc2)cc1
MIC [2]: > 100 µg/mL | MIC [4]: > 100 µg/mL | MIC [5]: 100 µg/mL (≈ 238 µM) | MIC [6]: > 100 µg/mL

NNC(=O)c1ccncc1 [ISONIAZID]
viability at 48 h, 50 ug/ml [1]: 100% | MIC [2]: 0.02 µg/mL (≈ 0.146 µM) | viability at 48 h, 25 ug/ml [3]: 100% | MIC [4]: 0.02 µg/mL (≈ 0.146 µM) | MIC [5]: 0.02 µg/mL (≈ 0.146 µM) | MIC [6]: 0.02 µg/mL (≈ 0.146 µM)
